Measured values collected from several papers.
Each line is one published result; the experiments were not run side by side.
Target: Serine/threonine-protein kinase NLK (NLK, Homo sapiens, UniProt Q9UBE8)
Residues used in one study (Q9UBE8 1-527): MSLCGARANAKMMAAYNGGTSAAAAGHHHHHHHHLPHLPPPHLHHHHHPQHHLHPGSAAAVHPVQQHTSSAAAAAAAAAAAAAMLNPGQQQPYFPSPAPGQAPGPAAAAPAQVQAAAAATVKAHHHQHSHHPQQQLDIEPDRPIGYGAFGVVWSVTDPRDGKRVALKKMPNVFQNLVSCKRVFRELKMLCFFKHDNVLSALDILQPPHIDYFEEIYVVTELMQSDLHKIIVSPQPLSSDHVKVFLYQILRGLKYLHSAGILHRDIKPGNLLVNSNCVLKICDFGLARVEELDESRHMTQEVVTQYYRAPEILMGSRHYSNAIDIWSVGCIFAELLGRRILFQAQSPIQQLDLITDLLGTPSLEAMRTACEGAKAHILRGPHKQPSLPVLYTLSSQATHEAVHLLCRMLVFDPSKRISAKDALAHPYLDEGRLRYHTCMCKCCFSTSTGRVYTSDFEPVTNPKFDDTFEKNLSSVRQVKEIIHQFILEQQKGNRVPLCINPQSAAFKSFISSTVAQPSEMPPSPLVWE

The remaining signal of O=C1Nc2ccc(Cl)cc2C1=Cc1cc(Cl)c(O)c(Cl)c1 is reported as 38.9% (cell-free assay; 0.5 µM).
For O=S(=O)(NC1CCC(c2cc(F)ccc2F)(S(=O)(=O)c2ccc(Cl)cc2)CC1)C(F)(F)F (stereo not shown), the remaining binding was 100% (cell-free assay; competition with immobilised ligand; 1 µM).
Cn1cncc1C1=CN(c2ncnc3[nH]cnc23)CCS1 gave an inhibition of 19.6% (enzyme activity; inhibitor; radiometric; 50 nM).
The remaining binding of CS(=O)(=O)c1cc(C2(NC(=O)c3cncc4c3cnn4-c3ccc(F)cc3)CC2)ccn1 is reported as 100% (cell-free assay; competition with immobilised ligand; 1 µM).
Cc1ccc(C(=O)Nc2ccc(CN3CCN(C)CC3)c(C(F)(F)F)c2)cc1C#Cc1cnc2cccnn12 gave a remaining signal of 52% (cell-free assay; 23.5 nM).
The remaining activity of CC(C)(C)c1nc(-c2cccc(NS(=O)(=O)c3c(F)cccc3F)c2F)c(-c2ccnc(N)n2)s1 is reported as 78% (enzyme activity; inhibitor; radiometric; 1 µM).
Cc1sc(C(=O)NC2COC2)cc1-n1cc(NC(=O)Nc2c(F)cccc2Cl)cn1 has a remaining activity of 85.2% (enzyme activity; inhibitor; 10 µM).
With COc1cc(Cl)c(C(=O)N[C@@H](CN[C@H]2CC[C@@H](N)CC2)Cc2ccc(C#N)cc2)cc1-c1ccc(CN[C@H](C)c2ccc(C)cc2)o1 the remaining activity was 88% (enzyme activity; inhibitor; 1 µM).
For Fc1cccc(-n2cnc3c(NCc4nc5c(F)c(F)ccc5[nH]4)nc(N4CCOCC4)nc32)c1, the binding vs control was 98% (binding; competition with immobilised ligand; 10 µM).
With CNC(=O)c1cc(Oc2ccc(NC(=O)Nc3ccc(Cl)c(C(F)(F)F)c3)cc2)ccn1 the inhibition was -5% (enzyme activity; inhibitor; 0.3 µM).
With CCN(CC)c1ccc(C2=NNC(=O)CC2C)cc1[N+](=O)[O-] (stereo not shown) the remaining activity was 105% (enzyme activity; inhibitor; 10 µM).
The remaining binding of CC(=O)C1=C(C)N(c2cccc(C(F)(F)F)c2)C(=O)N[C@@H]1c1ccc(C#N)nc1 is reported as 93% (cell-free assay; competition with immobilised ligand; 1 µM).
Cc1ccc(Nc2nccc(N(C)c3ccc4c(C)n(C)nc4c3)n2)cc1S(N)(=O)=O has an inhibition of 19% (enzyme activity; inhibitor; 0.3 µM).
For CC(C)(O)c1cncc(-c2nc3ccc(F)cc3n2C2CC2)c1, the remaining binding was 100% (cell-free assay; competition with immobilised ligand; 1 µM).
For O=C1NC(=O)c2cc(Nc3ccc(F)cc3)c(Nc3ccc(F)cc3)cc21, the remaining signal was 103% (cell-free assay; 0.5 µM).
For O=C(NCc1ncc(C(F)(F)F)cc1Cl)c1ccc2c(c1)C1(CCS(=O)(=O)CC1)[C@H](C1CC1)N2S(=O)(=O)c1ccc(F)cc1, the remaining binding was 100% (cell-free assay; competition with immobilised ligand; 1 µM).
CCN(CC)CCNC(=O)c1c(C)[nH]c(/C=C2\C(=O)Nc3ccc(F)cc32)c1C has an inhibition of 7% (enzyme activity; inhibitor; 10 µM).
With NS(=O)(=O)c1cc(NC(=O)Cc2ccccc2)ccc1Oc1cccc(Cl)c1 the remaining binding was 100% (cell-free assay; competition with immobilised ligand; 1 µM).
Cc1cc(NC(=O)c2cccc3cc(-c4cccc5[nH]nc(N)c45)ccc23)ccc1F gave an activity vs control of 97% (enzyme activity; inhibitor; 0.1 µM).
